By IC50 is commonly meant the concentration that gives 50% inhibition.

Assay [1] deals with MCF7. Put plainly: Anticancer activity against 8 Gy gamma-irradiated human MCF7 cells assessed as viable cells after 48 hrs at 10 uM by SRB assay relative to control. It is filed as functional. The gist of the method:
(§1)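 MCF7 human breast tumor cells seeded at 10⁴ cells/well and left 24 h to attach. Compounds dissolved in DMSO, added in replicate wells per concentration, 48 h at 37 °C under 5% CO₂. Cells fixed and stained 30 min with 0.4% (wt/vol) SRB in 1% acetic acid. Washed four times with 1% acetic acid, dye recovered in Tris-EDTA, read on an ELISA reader.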
For orientation: Sulforhodamine B stains cellular protein and so reports cell mass.

Assay [2] has as its system MCF7. Description: Anticancer activity against 8 Gy gamma-irradiated human MCF7 cells assessed as viable cells after 48 hrs at 25 uM by SRB assay relative to control. It is filed as functional. An outline of the steps:
as §1

The test system of assay [3] is MCF7. Description: Anticancer activity against 8 Gy gamma-irradiated human MCF7 cells assessed as viable cells after 48 hrs at 50 uM by SRB assay relative to control. In kind it is functional. The gist of the method:
as §1

The subject of assay [4] is MCF7. Put plainly: Anticancer activity against 8 Gy gamma-irradiated human MCF7 cells assessed as viable cells after 48 hrs at 100 uM by SRB assay relative to control. In kind it is functional. The gist of the method:
as §1

Assay [5] relates to MCF7. Description: Anticancer activity against 8 Gy gamma-irradiated human MCF7 cells assessed as viable cells after 48 hrs by SRB assay. In kind it is functional, cell-based. The following applies: MCF7, light or radiation study. An outline of the steps:
as §1

For assay [6], the system named is MCF7. Description: Anticancer activity against human MCF7 cells assessed as viable cells after 48 hrs by SRB assay. It is filed as functional, cell-based. As to conditions: MCF7, 48 h. An outline of the steps:
as §1

In assay [7] the test system is MCF7. Put plainly: Anticancer activity against human MCF7 cells assessed as viable cells at 10 uM after 48 hrs by SRB assay relative to control. In kind it is functional. The gist of the method: as §1
Assay [8] has as its system MCF7. Put plainly: Anticancer activity against human MCF7 cells assessed as viable cells at 25 uM after 48 hrs by SRB assay relative to control. In kind it is functional. The gist of the method:
as §1

Assay [9] relates to MCF7. Description: Anticancer activity against human MCF7 cells assessed as viable cells at 50 uM after 48 hrs by SRB assay relative to control. It is filed as functional. An outline of the steps:
as §1

Assay [10] deals with MCF7. Description: Anticancer activity against human MCF7 cells assessed as viable cells at 100 uM after 48 hrs by SRB assay relative to control. It is filed as functional. An outline of the steps: as §1

Regarding `N#CC1=C(N)Oc2nc(Nc3ccc(S(N)(=O)=O)cc3)sc2C1c1ccc(Cl)cc1` (stereo not given), the “fold change (FC)” value in assay [1] came out at 0.706; in assay [2] it was 0.203; in assay [3], 0.062; in [4] it was 0.097; in assay [7], 0.848; in [8], 0.36. Moreover, the “fold change (FC)” value stood at 0.168 in [9] and 0.214 in [10]. The IC50 came to 26.2 µM in assay [5] and 39.4 µM in [6].

With `NS(=O)(=O)c1ccc(Nc2nc3c(s2)C(c2ccc(Cl)cc2)c2c(nc[nH]c2=O)O3)cc1` (stereo not given), the “fold change (FC)” value in assay [1] amounted to 0.65; in [2] it was 0.371; in assay [3], 0.06; in assay [4], 0.04; in assay [7], 0.794; in assay [8], 0.515. For the same molecule, the “fold change (FC)” value was 0.204 in assay [9] and 0.175 in assay [10]. Moreover, the values for the half-inhibitory concentration (IC50) in [5] and in assay [6] were 28.4 µM and 41.6 µM, respectively.

As for `CC(=O)NC1=C(C#N)C(c2ccc(Cl)cc2)c2sc(Nc3ccc(S(N)(=O)=O)cc3)nc2O1` (stereo not given), in [6], the half-inhibitory concentration (IC50) was 41.9 µM. Further, the “fold change (FC)” value was determined as 0.801 in [7], 0.447 in [8], 0.183 in [9] and 0.252 in assay [10].

Regarding `CC(=O)N(C(C)=O)C1=C(C#N)C(c2ccc(Cl)cc2)c2sc(Nc3ccc(S(N)(=O)=O)cc3)nc2O1` (stereo not given), the half-inhibitory concentration (IC50) in assay [6] came to 74.3 µM. Besides, the “fold change (FC)” value turned out to be 0.913 in [7], 0.511 in assay [8], 0.234 in [9] and 0.617 in [10].

As to `NC(=O)C1=C(N)Oc2nc(Nc3ccc(S(N)(=O)=O)cc3)sc2C1c1ccc(Cl)cc1` (stereo not given), the IC50 in [6] was 41.8 µM. In addition, the “fold change (FC)” value in [7] worked out at 0.815; in [8], 0.499; in assay [9], 0.169; in [10], 0.21.

On to `Nc1ncnc2c1C(c1ccc(Cl)cc1)c1sc(Nc3ccc(S(N)(=O)=O)cc3)nc1O2` (stereo not given), for which the “fold change (FC)” value was determined as 0.504 in assay [1]; 0.341 in assay [2]; 0.064 in assay [3]; 0.086 in [4]; 0.62 in assay [7]; 0.454 in assay [8]. Further, the “fold change (FC)” value in [9] was found to be 0.186; in [10], 0.207. Also, the IC50 amounted to 23.7 µM in assay [5] and 35.8 µM in [6].

For the molecule `N#CC1=C(/N=C/c2ccccc2)Oc2nc(Nc3ccc(S(N)(=O)=O)cc3)sc2C1c1ccc(Cl)cc1` (stereo not given), in assay [6], the half-maximal inhibitory concentration (IC50) amounted to 45.2 µM. Besides, the “fold change (FC)” value in assay [7] is reported as 0.93; in assay [8], 0.206; in assay [9], 0.295; in [10], 0.324.

In the case of `N#CC1=C(/N=C/c2ccc(Cl)cc2)Oc2nc(Nc3ccc(S(N)(=O)=O)cc3)sc2C1c1ccc(Cl)cc1` (stereo not given), the “fold change (FC)” value in assay [1] came to 0.462; in assay [2], 0.124; in assay [3] it was 0.143; in assay [4], 0.182; in [7] it was 0.634; in [8], 0.24. Also, the figures for the “fold change (FC)” value in assay [9] and in assay [10] were 0.257 and 0.304, respectively. The IC50 is 17 µM in [5] and 34.6 µM in [6].

As for `N#CC1=C(NS(=O)(=O)c2ccccc2)Oc2nc(Nc3ccc(S(N)(=O)=O)cc3)sc2C1c1ccc(Cl)cc1` (stereo not given), in assay [6], the IC50 was determined as 47.5 µM. For the same molecule, the “fold change (FC)” value is 0.697 in [7], 0.492 in assay [8], 0.239 in assay [9] and 0.361 in assay [10].

As for `Cc1ccc(S(=O)(=O)NC2=C(C#N)C(c3ccc(Cl)cc3)c3sc(Nc4ccc(S(N)(=O)=O)cc4)nc3O2)cc1` (stereo not given), in assay [6], the half-inhibitory concentration (IC50) came out at 71.7 µM. The “fold change (FC)” value in [7] was 0.92; in assay [8] it was 0.52; in assay [9], 0.2; in [10], 0.6.

With `Nc1nc(=O)[nH]c2c1C(c1ccc(Cl)cc1)c1sc(Nc3ccc(S(N)(=O)=O)cc3)nc1O2` (stereo not given), the IC50 in assay [6] is 84.1 µM. Also, the “fold change (FC)” value came to 0.9 in assay [7], 0.56 in [8], 0.265 in [9] and 0.654 in assay [10].

On to `Nc1nc(=S)[nH]c2c1C(c1ccc(Cl)cc1)c1sc(Nc3ccc(S(N)(=O)=O)cc3)nc1O2` (stereo not given), for which the IC50 in assay [6] was 52.8 µM. The “fold change (FC)” value in [7] amounted to 0.814; in [8], 0.639; in assay [9], 0.241; in assay [10] it was 0.325.

Turning to `N#CC1=C(NC(N)=O)Oc2nc(Nc3ccc(S(N)(=O)=O)cc3)sc2C1c1ccc(Cl)cc1` (stereo not given), the IC50 in assay [6] stood at 49.8 µM. Moreover, the “fold change (FC)” value in assay [7] was 0.701; in assay [8], 0.717; in [9] it was 0.309; in assay [10], 0.228.

Consider `N#CC1=C(NC(=O)CCl)Oc2nc(Nc3ccc(S(N)(=O)=O)cc3)sc2C1c1ccc(Cl)cc1` (stereo not given), for which the half-maximal inhibitory concentration (IC50) in assay [6] is 43.8 µM. Besides, the “fold change (FC)” value in assay [7] amounted to 0.702; in assay [8], 0.531; in [9] it was 0.25; in assay [10], 0.252.

The values above are taken from ChEMBL document CHEMBL1828606, “Anticancer and radio-sensitizing evaluation of some new thiazolopyrane and thiazolopyranopyrimidine derivatives bearing a sulfonamide moiety” (Eur J Med Chem, 2011).
